Assay results as given in ChEMBL document CHEMBL1126267, “A novel synthesis and potent antiinflammatory activity of 4-hydroxy-2(1H)-oxo-1-phenyl-1,8-naphthyridine-3-carboxamides” (1992).

How the values were obtained:
Format in all cases: functional
Rattus norvegicus [1] = assay: Inhibition of Zymosan-induced rat's paw edema(ZPE) after peroral administration of 100 mg/kg dose.; settings: route oral
In short: (§1)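 Male Wistar rats (about 150 g) were dosed orally with compound suspended in 5% arabic gum, 1 h before a subplantar hind-paw injection of 0.1 mL saline. The irritant was 1% zymosan for 33 or 1% λ-carrageenin for 34. Paw volume was measured by plethysmograph before dosing and at 4 h (zymosan) or 3 h (carrageenin). Swelling is relative to initial volume, as mean ± SEM. % inhibition is versus the control group's mean swelling.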

Rattus norvegicus [2] = assay: Inhibition of carrageenan-induced rat's paw edema (CPE) after peroral administration of 100 mg/kg dose.; settings: route oral; in short: as §1
Rattus norvegicus [3] = assay: Antiinflammatory activity on Zymosan-induced rat's paw edema(ZPE) after peroral administration of 10 mg/kg dose with control swelling of 68.1%; settings: route oral
In short: (§2)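 Male Wistar rats weighing about 150 g were dosed orally with compound suspended in 5% arabic gum. 1 h later, 1% zymosan in 0.1 mL saline was injected subplantarly into the hind paw. Paw volume was measured by plethysmograph before dosing and 4 h after zymosan, with edema as the volume difference. Inhibition % was derived from mean swelling versus the control group.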

Rattus norvegicus [4] = assay: Antiinflammatory activity on Carrageenan rat's paw edema(CPE) after peroral administration of 30 mg/kg dose with control swelling of 75.8%; settings: route oral
Rattus norvegicus [5] = assay: Compound was tested for the inhibition of rat reversed passive Arthus pleurisy after peroral administration of 100 mg/kg dose at 0.08+/-0.01 mL of exudate volume (injected intrapleurally); settings: route oral
In short: (§3)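 Male Wistar rats (about 250 g) were given compound orally before the antiserum. Under ether anesthesia, 0.2 mL rabbit anti-egg albumin antiserum was injected intrapleurally. After 30 min, egg albumin (15 mg/100 g body weight in 0.1 mL saline) was given iv. Rats were killed 4.5 h later and the thoracic cavity was rinsed with 5 mL saline. Exudate volume and infiltrated cell number were measured, with inhibition % versus controls as mean ± SEM.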

Rattus norvegicus [6] = assay: Compound was tested for the inhibition of rat reversed passive Arthus pleurisy after peroral administration of 25 mg/kg dose at 0.4+/-0.07 mL of exudate volume (injected intrapleurally); settings: route oral
In short: (§4)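 Male Wistar rats (about 250 g) under ether received 0.2 mL rabbit anti-egg-albumin antiserum intrapleurally. Thirty min later they got 15 mg EA/100 g body weight in 0.1 mL saline iv. Compounds were given orally beforehand. Rats were killed 4.5 h after induction and the thoracic cavity rinsed with 5 mL saline. Exudate volume and infiltrated cell count were read as mean ± SE. % inhibition is versus control.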

Rattus norvegicus [7] = assay: Antiinflammatory activity on Zymosan-induced rat's paw edema(ZPE) after peroral administration of 3 mg/kg dose with control swelling of 68.1%; settings: route oral; in short: as §2
Rattus norvegicus [8] = assay: Compound was tested for the inhibition of Carrageenan rat's paw edema(CPE) after peroral administration of 3 mg/kg dose; settings: route oral
Rattus norvegicus [9] = assay: Compound was tested for the inhibition of Zymosan-induced rat's paw edema(ZPE) after peroral administration of 30 mg/kg dose; settings: route oral; in short: as §2
Rattus norvegicus [10] = assay: Compound was tested for the inhibition of rat reversed passive Arthus pleurisy after peroral administration of 100 mg/kg dose at 0.08 mL of exudate volume with 0.86 mL of control (injected intrapleurally); settings: route oral; in short: as §3
Rattus norvegicus [11] = assay: Antiinflammatory activity on Carrageenan rat's paw edema(CPE) after peroral administration of 3 mg/kg dose with control swelling of 75.8%; settings: route oral
Rattus norvegicus [12] = assay: Antiinflammatory activity on Carrageenan rat's paw edema(CPE) after peroral administration of 10 mg/kg dose with control swelling of 75.8%; settings: route oral
Rattus norvegicus [13] = assay: Compound was tested for the inhibition of Zymosan-induced rat's paw edema(ZPE) after peroral administration of 3 mg/kg dose; settings: route oral; in short: as §2
Rattus norvegicus [14] = assay: Compound was tested for the inhibition of rat reversed passive Arthus pleurisy after peroral administration of 10 mg/kg dose at 0.53+/-0.05 mL of exudate volume (injected intrapleurally); settings: route oral; in short: as §3
Rattus norvegicus [15] = assay: Compound was tested for the inhibition of arachidonic acid-induced rat's paw edema(APE) after peroral administration of 30 mg/kg dose with control swelling of 51.6%; settings: route oral
Rattus norvegicus [16] = assay: Compound was tested for the inhibition of arachidonic acid-induced rat's paw edema(APE) after peroral administration of 10 mg/kg dose with control swelling of 51.6%; settings: route oral
In short: (§5)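 Test: arachidonic acid paw edema in male Wistar rats of about 150 g. Oral dosing in 5% arabic gum came 1 h before subplantar injection of 1% arachidonic acid sodium salt in 0.1 mL saline into the hind paw. Plethysmograph paw volume was read before dosing and 1 h post-irritant, and edema = volume difference. % inhibition was taken from mean swelling against controls.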

Rattus norvegicus [17] = assay: Compound was tested for the inhibition of Zymosan-induced rat's paw edema(ZPE) after peroral administration of 10 mg/kg dose; settings: po; in short: as §2
Rattus norvegicus [18] = assay: Antiinflammatory activity on Carrageenan rat's paw edema(CPE) after peroral administration of 100 mg/kg dose with control swelling of 64.2%; settings: route oral
Rattus norvegicus [19] = assay: Antiinflammatory activity on Zymosan-induced rat's paw edema(ZPE) after peroral administration of 30 mg/kg dose with control swelling of 68.1%; settings: route oral; in short: as §2
Rattus norvegicus [20] = assay: Compound was tested for the inhibition of rat reversed passive Arthus pleurisy after peroral administration of 100 mg/kg dose at 2.13+/-0.24*10e6 no of cells; settings: route oral; in short: as §3
Rattus norvegicus [21] = assay: Compound was tested for the inhibition of rat reversed passive Arthus pleurisy after peroral administration of 10 mg/kg dose at 4.6+/-0.25*10e6 no of cells; settings: route oral; in short: as §3
Rattus norvegicus [22] = assay: Compound was tested for the inhibition of rat reversed passive Arthus pleurisy after peroral administration of 25 mg/kg dose at 4.74+/-0.24*10e6 no of cells; settings: route oral; in short: as §4
Rattus norvegicus [23] = assay: Compound was tested for the inhibition of arachidonic acid-induced rat's paw edema(APE) after peroral administration of 30 mg/kg dose; settings: route oral; in short: as §5
Rattus norvegicus [24] = assay: Compound was tested for the inhibition of arachidonic acid-induced rat's paw edema(APE) after peroral administration of 10 mg/kg dose; settings: route oral; in short: as §5
Rattus norvegicus [25] = assay: Compound was tested for the inhibition of arachidonic acid-induced rat's paw edema(APE) after peroral administration of 3 mg/kg dose; settings: route oral; in short: as §5
Rattus norvegicus [26] = assay: Antiinflammatory activity on Zymosan-induced rat's paw edema(ZPE) after peroral administration of 100 mg/kg dose with control swelling of 71.7%; settings: route oral; in short: as §2
Rattus norvegicus [27] = assay: Compound was tested for the inhibition of rat reversed passive Arthus pleurisy after peroral administration of 100 mg/kg dose at 2.13*10e6 no of cells with 3.86*10e6 cells of control; settings: route oral; in short: as §3
Rattus norvegicus [28] = assay: Compound was tested for the inhibition of rat reversed passive Arthus pleurisy after peroral administration of 5 mg/kg dose at 2.79 +/- 0.19*10e6 no of cells; settings: route oral; in short: as §4
Rattus norvegicus [29] = assay: Compound was tested for the inhibition of rat reversed passive Arthus pleurisy after peroral administration of 5 mg/kg dose at 0.73+/-0.03 mL of exudate volume (injected intrapleurally); settings: route oral; in short: as §4
Rattus norvegicus [30] = assay: Compound was tested for the inhibition of arachidonic acid-induced rat's paw edema(APE) after peroral administration of 3 mg/kg dose with control swelling of 51.6%; settings: route oral; in short: as §5
Rattus norvegicus [31] = assay: Antiinflammatory activity on Carrageenan rat's paw edema(CPE) after peroral administration of 100 mg/kg dose with control swelling of 73.7%; settings: route oral
Rattus norvegicus [32] = assay: Antiinflammatory activity on Zymosan-induced rat's paw edema(ZPE) after peroral administration of 100 mg/kg dose with control swelling of 72.9%; settings: route oral; in short: as §2
Rattus norvegicus [33] = assay: Compound was tested for the inhibition of rat reversed passive Arthus pleurisy after peroral administration of 100 mg/kg dose at 0.37 mL of exudate volume with 0.46 mL of control (injected intrapleurally); settings: route oral; in short: as §3
Rattus norvegicus [34] = assay: Compound was tested for the inhibition of rat reversed passive Arthus pleurisy after peroral administration of 100 mg/kg dose at 1.59+/-0.13*10e6 no of cells with 2.17*10e6 cells of control; settings: route oral; in short: as §3

`O=C(Nc1ccncc1)c1c(O)c2cccnc2n(-c2ccccc2)c1=O` gave an inhibition in vivo at 100 mg/kg (Rattus norvegicus [1]) of 34.9%, an inhibition in vivo at 100 mg/kg (Rattus norvegicus [2]) of 24.3% and a Swelling (Rattus norvegicus [3]) of 54.3%. For the same compound, the Swelling (Rattus norvegicus [4]) was 58.8%, the inhibition in vivo at 100 mg/kg (Rattus norvegicus [5]) was 100% and the inhibition in vivo at 25 mg/kg (Rattus norvegicus [6]) was 51.4%. It also gave a Swelling (Rattus norvegicus [7]) of 60.6%, an inhibition in vivo at 3 mg/kg (Rattus norvegicus [8]) of 4.9% and an inhibition in vivo at 30 mg/kg (Rattus norvegicus [9]) of 28.8%. For the same compound, the inhibition in vivo at 100 mg/kg (Rattus norvegicus [10]) was 100%, the Swelling (Rattus norvegicus [11]) was 72.1% and the Swelling (Rattus norvegicus [12]) was 71.3%. The inhibition in vivo at 3 mg/kg (Rattus norvegicus [13]) was 11.9%, the inhibition in vivo at 10 mg/kg (Rattus norvegicus [14]) was 32.9% and the Swelling (Rattus norvegicus [15]) was 29.1%. The Swelling (Rattus norvegicus [16]) was 25.5%, the inhibition in vivo at 10 mg/kg (Rattus norvegicus [17]) was 20.3% and the Swelling (Rattus norvegicus [18]) was 48.6%. For the same compound, the Swelling (Rattus norvegicus [19]) was 48.5%, the inhibition in vivo at 100 mg/kg (Rattus norvegicus [20]) was 58.6% and the inhibition in vivo at 10 mg/kg (Rattus norvegicus [21]) was 35.8%. The inhibition in vivo at 25 mg/kg (Rattus norvegicus [22]) was 33.3%, the inhibition in vivo at 30 mg/kg (Rattus norvegicus [23]) was 43.6% and the inhibition in vivo at 10 mg/kg (Rattus norvegicus [24]) was 50.6%. The inhibition in vivo at 3 mg/kg (Rattus norvegicus [25]) was 36%, the Swelling (Rattus norvegicus [26]) was 46.7% and the inhibition in vivo at 100 mg/kg (Rattus norvegicus [27]) was 58.6%. It also gave an inhibition in vivo at 5 mg/kg (Rattus norvegicus [28]) of 26%, an inhibition in vivo at 5 mg/kg (Rattus norvegicus [29]) of -3.2% and a Swelling (Rattus norvegicus [30]) of 33%.

For `Nc1ccc(NC(=O)c2c(O)c3cccnc3n(-c3ccccc3)c2=O)cc1`, the inhibition in vivo at 100 mg/kg (Rattus norvegicus [1]) was -5.5%, the inhibition in vivo at 100 mg/kg (Rattus norvegicus [2]) was 0% and the Swelling (Rattus norvegicus [31]) was 79%. For the same compound, the Swelling (Rattus norvegicus [32]) was 76.9%.

Compound `O=C(Nc1ccccc1)c1c(O)c2cccnc2n(-c2ccccc2)c1=O` has an inhibition in vivo at 100 mg/kg (Rattus norvegicus [1]) of 4.6%, an inhibition in vivo at 100 mg/kg (Rattus norvegicus [2]) of -15% and a Swelling (Rattus norvegicus [18]) of 73.8%. It also gave a Swelling (Rattus norvegicus [26]) of 68.4%.

For `O=C(Nc1cnccn1)c1c(O)c2cccnc2n(-c2ccccc2)c1=O`, the inhibition in vivo at 100 mg/kg (Rattus norvegicus [1]) was 29.6%, the inhibition in vivo at 100 mg/kg (Rattus norvegicus [33]) was 24.3% and the inhibition in vivo at 100 mg/kg (Rattus norvegicus [2]) was 21.2%. It also gave an inhibition in vivo at 100 mg/kg (Rattus norvegicus [34]) of 26.7%, a Swelling (Rattus norvegicus [18]) of 50.6% and a Swelling (Rattus norvegicus [26]) of 50.5%.

In the case of `O=C(Nc1ccccn1)c1c(O)c2cccnc2n(-c2ccccc2)c1=O`, the inhibition in vivo at 100 mg/kg (Rattus norvegicus [1]) is reported as -13.5%, the inhibition in vivo at 100 mg/kg (Rattus norvegicus [2]) is reported as 14.6% and the Swelling (Rattus norvegicus [18]) is reported as 54.8%. The Swelling (Rattus norvegicus [26]) was 81.4%.
